RAM inhibit: yeast RAM network inhibition; inhibition, % at 50 µM; 190,000 compounds, 1.8% hits; S. cerevisiae dse1pr::URA3 reporter, 5-FOA growth OD615, 2 d; analog-sensitive cbk1-as2 kinase mutant strain;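 active = inhibition above a set limit, 3 SD over mean compound inhibition, cut at about 8.4% in these data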;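 also: 0% = DMSO-only wells with no growth and 100% = 10 µM 1-NA-PP1 full growth; inhibition rescues growth on 5-FOA so higher OD means more RAM inhibition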
WT yeast gro inh: growth inhibition of WT yeast, mitochondrial fusion screen; mitochondrial fusion phenotypic screen, WT strain; inhibition, % at 10 µM; 190,000 compounds, 2.1% hits; AID 1362; in the data active = inhibition above about 58%; tested in S. cerevisiae
Arbovirus inh: antivirals against arbovirus infection; inhibition, % at 10 µM; 200,000 compounds, 0.37% hits; arbovirus infection cell-based antiviral screen; in the data active = inhibition above about 30%
p47phox inh: p47phox (human) inhibition | p47phox/p22phox peptide binding, fluorescence polarization, 2 h | inhibition, % at 24.7 µM | 220,000 compounds, 0.53% hits | AID 1274;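 active = inhibition above about 30%, limit read from the data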;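 also: 0% = p47phox with labelled peptide and 100% = labelled peptide alone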
Biofilm kill mix: mixtures killing C. albicans biofilm; C. albicans biofilm persisters + clotrimazole, fluorescence viability; primary screen in compound mixtures of four per well; inhibition, % at 7.6 µM; 120,000 compounds, 0.02% hits; AID 1242;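 active = inhibition above 30.3% in the primary screen of four-compound pools, then above 30% when the compound was retested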;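 also: compounds exposed to preformed 24 h biofilms for 48 h; 0% = untreated biofilm control and 100% = clotrimazole plus chlorhexidine kill blank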
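Test system: C. albicans biofilms. Buffer or medium: RPMI/MOPS medium, pH 7.0. Timing: 48 h compound exposure at 37 °C. Technique: Alamar Blue fluorescence. Evaluation: percent inhibition of biofilm viability.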
Hck Nef HTS: human Hck-Nef kinase inhibition; P08631; Recombinant Hck-YEEI plus Nef, Z-Lyte FRET kinase assay; inhibition, % at 20 µM; 220,000 compounds, 0.68% hits; AID 463187;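 active = Hck-Nef kinase inhibition above about 50%, limit read from the data; inactive = inhibition below that limit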;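 also: 0% = DMSO with Hck plus Nef and 100% = Hck alone without Nef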
Target sequence (P08631 whole entry, looked up): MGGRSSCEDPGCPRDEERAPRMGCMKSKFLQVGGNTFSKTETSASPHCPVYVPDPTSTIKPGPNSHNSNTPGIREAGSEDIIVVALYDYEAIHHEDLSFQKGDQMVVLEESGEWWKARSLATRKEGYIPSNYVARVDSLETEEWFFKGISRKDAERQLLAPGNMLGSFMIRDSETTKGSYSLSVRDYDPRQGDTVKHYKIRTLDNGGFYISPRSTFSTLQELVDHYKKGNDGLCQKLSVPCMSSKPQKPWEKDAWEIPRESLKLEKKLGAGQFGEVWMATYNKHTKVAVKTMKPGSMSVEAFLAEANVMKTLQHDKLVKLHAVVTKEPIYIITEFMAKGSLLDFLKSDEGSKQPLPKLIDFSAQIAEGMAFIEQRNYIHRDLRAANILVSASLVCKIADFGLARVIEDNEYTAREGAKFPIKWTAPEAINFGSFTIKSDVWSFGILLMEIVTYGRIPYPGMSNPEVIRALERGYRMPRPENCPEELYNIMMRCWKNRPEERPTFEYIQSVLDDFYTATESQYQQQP
* = called active by the depositor; . = no result shown. The list is not random: actives were taken first. Their share in the collection is about 4.6%.

SMILES	RAM inhibit	WT yeast gro inh	Arbovirus inh	p47phox inh	Biofilm kill mix	Hck Nef HTS
O=C(CN1CCCCCC1)N/N=C/c1cccs1	2.2	4.0	46.1*	-7.4	.	-0.2
Cc1ccc(CNC(=O)c2ccc(N3CCCC3=O)cc2)cc1	5.1	8.1	3.8	-11.1	.	0.5
COc1cccc(CC2CC(=O)N(c3ccc4c(C)cc(=O)oc4c3)C2=O)c1 (centres undefined)	0.2	5.9	3.0	-5.9	11.1	-4.6
Cc1[nH]c2ccccc2c1N=Nc1ccccc1F	-0.7	72.2*	-26.7	-21.0	14.6	-12.2
c1ccc(-c2nnc(-c3ccccn3)nc2NC2CCCCC2)cc1	-0.8	63.2*	-37.2	-28.4	.	-25.1
O=P1(c2ccccc2)C=Cn2c1cc1c2CCCC1 (centres undefined)	2.1	-25.6	0.8	-7.0	.	3.0
O=C(CSc1ncnc2c(-c3ccc(Cl)cc3)nsc12)c1ccccc1	6.0	78.2*	2.3	-22.3	.	-1.7
C=C(C)CNC(=S)N/N=C/c1ccco1	.	.	.	-8.7	6.7	8.1
Cc1sc2nc(CN(Cc3cccs3)C(=O)NC3CCCCC3)[nH]c(=O)c2c1C	3.0	65.9*	-14.0	-4.6	.	-1.4
O=C(NCCc1ccccc1)C(=S)N1CCCCC1	-0.2	-12.8	2.7	-2.5	2.1	8.4
Cc1cccc(C)c1NC(=S)Nc1c(C)n(C)n(-c2ccccc2)c1=O	0.7	-13.4	5.9	-2.3	13.1	8.6
Oc1ccccc1-c1nc2c3ccccc3c3ccccc3c2[nH]1	.	.	.	-47.3	4.7	14.3
COC(=O)C1CCN(S(=O)(=O)c2ccc(OC)cc2)CC1	0.7	4.3	4.1	-8.1	.	-1.4
Brc1cc2c(cc1Cn1c(-c3cncs3)nc3ccccc31)OCO2	10.2*	26.8	-1.0	5.6	.	9.6
Cc1[nH]c2ccccc2c1N=Nc1ccc(F)cc1	-1.4	67.8	-32.6	-17.5	4.3	20.8
COc1ccc(-c2csc(-c3cccs3)n2)c(OC)c1	6.2	63.8	-3.4	-8.7	9.6	12.7
COc1ccc(-c2noc(CCC(=O)Nc3cccc(C)c3)n2)cc1	0.1	9.8	7.6	-5.6	.	-0.1
Oc1c(N=Nc2ccccn2)ccc2ccccc12	1.5	31.7	-25.6	62.4*	.	-1.9
CC(C)(C)C1CCc2c(C(=O)NNC(=O)CCC(=O)O)csc2C1 (centres undefined)	0.8	-1.9	5.1	-3.8	8.1	3.0
Cc1ccnc(NS(=O)(=O)c2cccc([N+](=O)[O-])c2)c1	.	.	.	-1.1	14.3	21.2
O=C(COC(=O)C1CC2C=CC1C2)Nc1cccc(S(=O)(=O)N2CCOCC2)c1 (centres undefined)	.	.	.	1.7	6.8	7.1
Cc1ccc(OC(=O)C(C)c2cccc(C(=O)c3ccccc3)c2)cc1 (centres undefined)	-0.4	22.7	3.8	31.4*	.	1.9
CC(C)C(=O)N1CCN(c2nc(-c3ccc(Cl)cc3)cs2)CC1	-0.8	26.7	20.7	-27.3	13.0	26.4
CC(/C=N/n1c(-c2ccc(Cl)cc2)n[nH]c1=S)=C\c1ccco1	3.4	71.9*	-1.3	-1.1	7.3	11.8
O=C1c2ccccc2CCC12N=NCC2c1ccc(Br)cc1 (centres undefined)	1.7	68.2*	0.7	-2.0	.	-1.4
SMILES	RAM inhibit	WT yeast gro inh	Arbovirus inh	p47phox inh	Biofilm kill mix	Hck Nef HTS
COc1ccc(NC(=S)N(CCc2c(C)[nH]c3ccc(C)cc23)Cc2cccs2)cc1	2.5	66.2*	-14.6	-16.5	16.9	-12.1
CC1(C)Cc2ccccc2C(C(Cc2ccccc2)C(N)=O)=N1 (centres undefined)	0.5	-4.2	-3.9	-13.8	3.5	13.4
NC(=S)N/N=C\c1c2ccccc2cc2ccccc12	4.3	29.3	-35.1	-22.4	18.8	0.8
COc1cc2c(cc1NC(=O)COC(=O)c1ccc(C(C)(C)C)cc1)oc1ccccc12	2.1	-15.7	-6.4	-2.2	17.3	9.9
O=C(Cn1cnc2ccccc21)c1ccc(Br)cc1	0.6	4.2	4.5	-18.2	25.7	28.2
C1CN(CC2CCN(c3nc4nonc4nc3N3CCSCC3)CC2)CCO1	0.5	-0.7	0.8	33.8*	23.1	5.0

Assay outcomes from PubChem.
